What all share (assay type): functional
For test [1], the system named is Rattus norvegicus. Description: Antihyperlipidemic activity in Triton WR-1339-induced hyperlipidemic rat assessed as decrease in plasma total cholesterol level at 100 mg/kg, po relative to control. More on the design: scale not given: the % may be the effect or the level left. A digest of the protocol: (§1)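 Triton WR-1339 given to rats to induce hyperlipidemia; oral dosing. Plasma TC, PL, TG in mg/dL; PHLA as […]/h/mL plasma. Mean ± SD of six rats; Triton group compared with control, Triton plus dosed group compared with Triton group.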

Test [2] has as its system Rattus norvegicus. Nature of the test: Antihyperlipidemic activity in Triton WR-1339-induced hyperlipidemic rat assessed as decrease in plasma phospholipid level at 100 mg/kg, po relative to control. More on the design: scale not given: the % may be the effect or the level left. A digest of the protocol: as §1
The subject of test [3] is Rattus norvegicus. Description: Antihyperlipidemic activity in Triton WR-1339-induced hyperlipidemic rat assessed as decrease in plasma triglyceride level at 100 mg/kg, po relative to control. More on the design: scale not given: the % may be the effect or the level left. The method in brief: as §1
Test [4] concerns Rattus norvegicus. Description: Antihyperlipidemic activity in Triton WR-1339-induced hyperlipidemic rat assessed as increase in PHLA enzyme level at 100 mg/kg, po. A digest of the protocol: as §1
Test [5] relates to Rattus norvegicus. Nature of the test: Antihyperlipidemic activity in Triton WR-1339-induced hyperlipidemic rat assessed as increase in LCAT enzyme level at 100 mg/kg, po. The method in brief: as §1
Test [6] concerns Rattus norvegicus. Nature of the test: Antihyperlipidemic activity in HFD-induced hyperlipidemic Charles Foster rat assessed as decrease in serum total cholesterol level at 100 mg/kg, po administered for 4 weeks relative to control. More on the design: scale not given: the % may be the effect or the level left. The method in brief: (§2)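 Male Charles Foster rats (200−225 g): high-fat diet 4 weeks, then diet plus daily dosing 4 weeks. Overnight fast, retro-orbital blood in EDTA (3 mg/mL blood), centrifuged to serum. TC, PL, TG in mg/dL; LCAT as nmol cholesterol released/h/L plasma. Mean ± SD; dosed groups compared with high-fat group, P by significance levels.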

In test [7] the test system is Rattus norvegicus. Nature of the test: Antihyperlipidemic activity in HFD-induced hyperlipidemic Charles Foster rat assessed as decrease in serum phospholipid level at 100 mg/kg, po administered for 4 weeks relative to control. More on the design: scale not given: the % may be the effect or the level left. A digest of the protocol:
as §2

Test [8] relates to Rattus norvegicus. Description: Antihyperlipidemic activity in HFD-induced hyperlipidemic Charles Foster rat assessed as decrease in serum triglyceride level at 100 mg/kg, po administered for 4 weeks relative to control. More on the design: scale not given: the % may be the effect or the level left. The method in brief: as §2
For test [9], the system named is Rattus norvegicus. Description: Antihyperlipidemic activity in HFD-induced hyperlipidemic Charles Foster rat assessed as increase in serum LCAT enzyme level at 100 mg/kg, po administered for 4 weeks relative to control. The method in brief: as §2
Test [10] has as its system Rattus norvegicus. Nature of the test: Antihyperlipidemic activity in HFD-induced hyperlipidemic Charles Foster rat assessed as decrease in plasma VLDL-total cholesterol level at 100 mg/kg, po administered for 4 weeks relative to control. More on the design: scale not given: the % may be the effect or the level left. The method in brief:
(§3)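 After 4 weeks high-fat feeding plus 4 weeks daily dosing, overnight fast, retro-orbital blood into EDTA tubes. Serum split into VLDL, LDL and HDL by polyanionic precipitation; each fraction assayed for TC, PL, TG and apoprotein (mg/dL plasma). Pooled data from 6 rats/group, mean ± SD, dosed groups compared with high-fat group.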

In test [11] the test system is Rattus norvegicus. Nature of the test: Antihyperlipidemic activity in HFD-induced hyperlipidemic Charles Foster rat assessed as decrease in plasma VLDL-phospholipid level at 100 mg/kg, po administered for 4 weeks relative to control. More on the design: scale not given: the % may be the effect or the level left. The method in brief: as §3
In test [12] the test system is Rattus norvegicus. Description: Antihyperlipidemic activity in HFD-induced hyperlipidemic Charles Foster rat assessed as decrease in plasma VLDL-triglyceride level at 100 mg/kg, po administered for 4 weeks relative to control. More on the design: scale not given: the % may be the effect or the level left. A digest of the protocol: as §3
Test [13] concerns Rattus norvegicus. Nature of the test: Antihyperlipidemic activity in HFD-induced hyperlipidemic Charles Foster rat assessed as decrease in plasma VLDL-apoprotein level at 100 mg/kg, po administered for 4 weeks relative to control. More on the design: scale not given: the % may be the effect or the level left. A digest of the protocol:
as §3

In test [14] the test system is Rattus norvegicus. Nature of the test: Antihyperlipidemic activity in HFD-induced hyperlipidemic Charles Foster rat assessed as decrease in plasma LDL-total cholesterol level at 100 mg/kg, po administered for 4 weeks relative to control. More on the design: scale not given: the % may be the effect or the level left. A digest of the protocol: as §3
Test [15] has as its system Rattus norvegicus. Description: Antihyperlipidemic activity in HFD-induced hyperlipidemic Charles Foster rat assessed as decrease in plasma LDL-phospholipid level at 100 mg/kg, po administered for 4 weeks relative to control. More on the design: scale not given: the % may be the effect or the level left. A digest of the protocol:
as §3

The test system of test [16] is Rattus norvegicus. Nature of the test: Antihyperlipidemic activity in HFD-induced hyperlipidemic Charles Foster rat assessed as decrease in plasma LDL-triglyceride level at 100 mg/kg, po administered for 4 weeks relative to control. More on the design: scale not given: the % may be the effect or the level left. The method in brief:
as §3

For test [17], the system named is Rattus norvegicus. Description: Antihyperlipidemic activity in HFD-induced hyperlipidemic Charles Foster rat assessed as decrease in plasma LDL-apoprotein level at 100 mg/kg, po administered for 4 weeks relative to control. More on the design: scale not given: the % may be the effect or the level left. A digest of the protocol: as §3
Test [18] deals with Rattus norvegicus. Nature of the test: Antihyperlipidemic activity in HFD-induced hyperlipidemic Charles Foster rat assessed as increase in plasma HDL-total cholesterol level at 100 mg/kg, po administered for 4 weeks relative to control. The method in brief:
as §3

The subject of test [19] is Rattus norvegicus. Nature of the test: Antihyperlipidemic activity in HFD-induced hyperlipidemic Charles Foster rat assessed as increase in plasma HDL-phospholipid level at 100 mg/kg, po administered for 4 weeks relative to control. The method in brief: as §3
Test [20] has as its system Rattus norvegicus. Description: Antihyperlipidemic activity in HFD-induced hyperlipidemic Charles Foster rat assessed as increase in plasma HDL-triglyceride level at 100 mg/kg, po administered for 4 weeks relative to control. The method in brief: as §3
Test [21] has as its system Rattus norvegicus. Description: Antihyperlipidemic activity in HFD-induced hyperlipidemic Charles Foster rat assessed as increase in plasma HDL-apoprotein level at 100 mg/kg, po administered for 4 weeks relative to control. A digest of the protocol:
as §3

The test system of test [22] is Rattus norvegicus. Description: Antihyperlipidemic activity in HFD-induced hyperlipidemic Charles Foster rat assessed as decrease in liver total cholesterol level at 100 mg/kg, po administered for 4 weeks relative to control. More on the design: scale not given: the % may be the effect or the level left. A digest of the protocol: (§4)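 Adult male Charles Foster rats (200−225 g), high-fat diet 4 weeks, then diet plus daily dosing 4 more weeks; overnight fast, sacrifice, liver washed in cold 0.15 M KCl and held at 4 °C. Lipids extracted from liver homogenate in CHCl3/CH3OH (2:1 v/v), TC, PL and TG read in mg/g; pooled data from 6 rats/group, mean ± SD.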

For test [23], the system named is Rattus norvegicus. Description: Antihyperlipidemic activity in HFD-induced hyperlipidemic Charles Foster rat assessed as decrease in liver phospholipid level at 100 mg/kg, po administered for 4 weeks relative to control. More on the design: scale not given: the % may be the effect or the level left. A digest of the protocol: as §4
For test [24], the system named is Rattus norvegicus. Description: Antihyperlipidemic activity in HFD-induced hyperlipidemic Charles Foster rat assessed as decrease in liver triglyceride level at 100 mg/kg, po administered for 4 weeks relative to control. More on the design: scale not given: the % may be the effect or the level left. A digest of the protocol: as §4
Test [25] deals with Rattus norvegicus. Description: Antihyperlipidemic activity in HFD-induced hyperlipidemic Charles Foster rat assessed as reactivation of LPL activity at 100 mg/kg, po administered for 4 weeks relative to control. A digest of the protocol: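 Male Charles Foster rats fed high-fat diet 4 weeks, then diet plus daily dosing 4 weeks. Liver homogenized (10% w/v) in cold 100 mM phosphate buffer pH 7.2; total lipolytic LPL activity read as nmol free fatty acid formed/h/mg protein; pooled data from 6 rats/group, mean ± SD.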

The test system of test [26] is Rattus norvegicus. Description: Antihyperlipidemic activity in HFD-induced hyperlipidemic Charles Foster rat assessed as increase in [I125]-LDL catabolism in plasma membrane of liver at 100 mg/kg/day, po administered for 4 weeks. The method in brief: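 Rats on 8 weeks total of high-fat diet, dosed daily for the last 4 weeks, then sacrificed. Human serum LDL radiolabeled with I125; specific binding to liver plasma membrane preparation measured as receptor-mediated LDL catabolism. Mean ± SD, n = 6.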

In test [27] the test system is Rattus norvegicus. Nature of the test: Antihyperlipidemic activity in HFD-induced hyperlipidemic Charles Foster rat assessed as increase in cholic acid excretion in feces at 100 mg/kg/day, po administered for 4 weeks measured after 30 days relative to control. The method in brief:
(§5)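 Rats fed high-fat diet 4 weeks, then diet plus daily dosing 4 weeks. Cholic and deoxycholic acid excreted in feces measured; dosed groups compared with high-fat group, control compared with high-fat group.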

The test system of test [28] is Rattus norvegicus. Nature of the test: Antihyperlipidemic activity in HFD-induced hyperlipidemic Charles Foster rat assessed as increase in deoxycholic acid excretion in feces at 100 mg/kg/day, po administered for 4 weeks measured after 30 days relative to control. The method in brief:
as §5

For the compound `CCOC(=O)C(C)(C)Oc1ccc(C(c2cn(CC)c3ccccc23)c2cn(CC)c3ccccc23)cc1`, the Activity with Rattus norvegicus [1] came to 11%; in the test with Rattus norvegicus [2], 9%; with Rattus norvegicus [3], 9%.
For the compound `CCOC(=O)CCCOc1ccc(C(c2c[nH]c3ccccc23)c2c[nH]c3ccccc23)cc1`, the Activity in the test on Rattus norvegicus [1] worked out at 12%; in the test with Rattus norvegicus [2] it was 15%; in the test with Rattus norvegicus [3], 12%.
For the compound `CCOC(=O)COc1ccc(C(c2cn(CC)c3ccccc23)c2cn(CC)c3ccccc23)cc1`, the Activity is reported as 12% with Rattus norvegicus [1], 6% with Rattus norvegicus [2] and 10% with Rattus norvegicus [3].
As for `Cc1ccc(C)c(OCCCC(C)(C)C(=O)O)c1` [GEMFIBROZIL], the Activity in the test on Rattus norvegicus [1] was 33%; in the test on Rattus norvegicus [2], 35%; with Rattus norvegicus [3], 35%; with Rattus norvegicus [5], 27 nmol/h/mL. In the test on Rattus norvegicus [4], the percent increase came to 27%.
For the compound `CCOC(=O)C(C)(C)Oc1ccc(C(c2c[nH]c3ccccc23)c2c[nH]c3ccccc23)cc1`, the values for the Activity with Rattus norvegicus [1], in the test with Rattus norvegicus [2] and with Rattus norvegicus [3] were 9%, 9% and 6%, respectively.
For `CCOC(=O)C(C)Oc1ccc(C(c2cn(C)c3ccccc23)c2cn(C)c3ccccc23)cc1` (stereo not drawn), the Activity turned out to be 10% with Rattus norvegicus [1], 6% in the test with Rattus norvegicus [2] and 8% with Rattus norvegicus [3].
With `CCOC(=O)COc1ccc(C(c2c[nH]c3ccccc23)c2c[nH]c3ccccc23)cc1`, the figures for the Activity in the test with Rattus norvegicus [1], in the test on Rattus norvegicus [2] and in the test with Rattus norvegicus [3] were 12%, 25% and 10%, respectively.
In the same order, the values of `CCOC(=O)COc1ccc(C(c2cn(C)c3ccccc23)c2cn(C)c3ccccc23)cc1` are 10%, 12% and 9%.
Turning to `CCOC(=O)C(C)(C)Oc1ccc(C(c2cn(C)c3ccccc23)c2cn(C)c3ccccc23)cc1`, the Activity turned out to be 10% in the test with Rattus norvegicus [1], 9% with Rattus norvegicus [2] and 5% with Rattus norvegicus [3].
As to `CCOC(=O)C(C)Oc1ccc(C(c2c(C)[nH]c3ccccc23)c2c(C)[nH]c3ccccc23)cc1` (stereo not drawn), the Activity in the test with Rattus norvegicus [1] is on record as 9%; in the test with Rattus norvegicus [2], 5%; in the test on Rattus norvegicus [3], 8%.
With `CCOC(=O)C(C)Oc1ccc(C(c2c(C)n(C)c3ccccc23)c2c(C)n(C)c3ccccc23)cc1` (stereo not drawn), the Activity in the test with Rattus norvegicus [1] is listed as 10%; with Rattus norvegicus [2], 10%; in the test with Rattus norvegicus [3], 6%.
Consider `CC(C)OC(=O)C(C)(C)Oc1ccc(C(=O)c2ccc(Cl)cc2)cc1` [FENOFIBRATE], for which the Activity in the test with Rattus norvegicus [6] is on record as 36%; in the test with Rattus norvegicus [7], 34%; in the test with Rattus norvegicus [8], 33%; in the test with Rattus norvegicus [9], 34%; with Rattus norvegicus [10] it was 28%; with Rattus norvegicus [11], 24%. For the same compound, the Activity is on record as 30% in the test on Rattus norvegicus [12]; 35% in the test with Rattus norvegicus [13]; 28% in the test on Rattus norvegicus [14]; 28% with Rattus norvegicus [15]; 27% in the test with Rattus norvegicus [16]; 28% in the test with Rattus norvegicus [17]. Further, the Activity came out at 16% in the test on Rattus norvegicus [18]; 15% in the test on Rattus norvegicus [19]; 16% in the test on Rattus norvegicus [20]; 17% in the test on Rattus norvegicus [21]; 37% with Rattus norvegicus [22]; 33% with Rattus norvegicus [23]. For the same compound, the Activity in the test with Rattus norvegicus [24] is on record as 34%; with Rattus norvegicus [25] it was 26%; with Rattus norvegicus [26], 30%; in the test on Rattus norvegicus [27], 31%; in the test with Rattus norvegicus [28], 33%.

The record behind these values is ChEMBL document CHEMBL2029264, “Indole-based fibrates as potential hypolipidemic and antiobesity agents” (J Med Chem, 2012).
